Activity calls are given as the source filed them. The calls are words filed in the database; no cut-off is given here.
How the values were obtained:
[1] = Inhibition of HCV genotype 1b wild type recombinant NS5B RNA dependent RNA polymerase using IRES RNA as substrate after 30 mins by radioactive assay in presence of [alpha32p]UTP; parameters: species or system Hepatitis C virus subtype 1b
Method in brief: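 Recombinant genotype 1b NS5B (wild-type or S282T), 40 ng/μL, with 20 ng/μL genotype 1b (−) IRES RNA template. Mix holds 5 μM each of the four natural ribonucleotides plus [α-³²P]UTP, RNase inhibitor 1 unit/μL, 5 mM MgCl₂ and 2 mM DTT in 50 mM Hepes pH 7.5. Incubated at 27 °C for 30 min, then stopped with EDTA/NaCl/citrate. Radioactive RNA product quantified and IC50 fitted.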

[2] = target: RNA-directed RNA polymerase (Hepacivirus hominis, UniProt O39930, S282T); assay: Inhibition of HCV genotype 1b recombinant NS5B RNA dependent RNA polymerase S282T mutant using IRES RNA as substrate after 30 mins by radioactive assay in presence of [alpha32p]UTP; parameters: species or system Hepatitis C virus subtype 1b
Chain of RNA-directed RNA polymerase (O39930 entry or part of it S282T): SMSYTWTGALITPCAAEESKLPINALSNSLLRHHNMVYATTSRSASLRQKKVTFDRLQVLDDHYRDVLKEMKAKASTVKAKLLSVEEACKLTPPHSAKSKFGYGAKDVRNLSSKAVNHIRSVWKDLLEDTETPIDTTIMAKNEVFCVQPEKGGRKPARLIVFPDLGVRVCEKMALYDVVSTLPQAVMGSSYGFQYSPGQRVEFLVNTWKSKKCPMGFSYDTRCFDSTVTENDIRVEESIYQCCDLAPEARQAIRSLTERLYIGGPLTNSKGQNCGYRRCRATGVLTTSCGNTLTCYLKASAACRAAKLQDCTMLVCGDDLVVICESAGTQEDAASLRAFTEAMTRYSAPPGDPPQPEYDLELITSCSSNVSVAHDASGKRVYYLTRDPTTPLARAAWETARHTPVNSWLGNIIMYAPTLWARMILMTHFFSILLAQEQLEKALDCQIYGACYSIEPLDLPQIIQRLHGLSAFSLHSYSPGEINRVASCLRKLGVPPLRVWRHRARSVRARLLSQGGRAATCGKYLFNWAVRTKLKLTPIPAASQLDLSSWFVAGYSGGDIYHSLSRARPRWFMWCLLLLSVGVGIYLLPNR

[3] = Cytotoxicity against human Lunet cells expressing ET subgenomic replicon after 4 days by Celltitre-Glo assay; format: cell-based
Method in brief: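 ET-Lunet replicon cells, 3000 cells/well, incubated 4 days with serially diluted compound; proliferation/viability by CellTiter-Glo luminescence; CC50 = concentration giving 50% inhibition, curve-fitted.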

[4] = tested on: Hepatitis C virus; assay: Antiviral activity against HCV genotype 1b infected in human ET-Lunet cells assessed as inhibition of HCV RNA replication after 4 days by firefly luciferase reporter gene assay; format: functional, organism-based, Hepacivirus hominis; settings: 96 h
Method in brief: (§1)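 ET-Lunet cells carrying genotype 1b replicon seeded at 3000 cells/well, exposed 4 days to serially diluted compound; HCV RNA replication read as firefly luciferase luminescence (Bright-Glo). EC50 taken as concentration giving 50% inhibition, from curve fitting.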

[5] = tested on: Hepatitis C virus; assay: Antiviral activity against HCV genotype 1b infected in human ET-Lunet cells assessed as inhibition of HCV RNA replication up to 100 uM after 4 days by firefly luciferase reporter gene assay; format: functional, organism-based; settings: Hepacivirus hominis; method in brief: as §1

Compound	IC50 [1]	IC50 [2]	CC50 at 96 h [3]	EC50 [4]	inhibition [5]
Nc1ccn([C@@H]2O[C@H](COP(=O)(O)OP(=O)(O)OP(=O)(O)O)[C@@H](O)[C@@]23CCO3)c(=O)n1	> 100 µM	–	–	–	–
COc1nc(N)nc2c1ncn2[C@@H]1O[C@H](COP(=O)(O)OP(=O)(O)OP(=O)(O)O)[C@@H](O)[C@@]1(C)F	4.2 µM	5.31 µM	–	–	–
COc1nc(N)nc2c1ncn2[C@@H]1O[C@H](CO[P@@](=O)(N[C@@H](C)C(=O)OC(C)C)Oc2ccccc2)[C@@H](O)[C@]12CCO2	–	–	> 20 µM	0.0045 µM	–
COc1nc(N)nc2c1ncn2[C@@H]1O[C@H](CO[P@](=O)(N[C@@H](C)C(=O)OCC(C)C)Oc2ccccc2)[C@@H](O)[C@]12CCO2	–	–	> 20 µM	4.42 µM	–
CC(C)OC(=O)[C@H](C)NP(=O)(OC[C@H]1O[C@@H](n2ccc(N)nc2=O)[C@@]2(CCO2)[C@@H]1O)Oc1ccccc1 (stereo partly drawn)	–	–	> 100 µM	16.7 µM	–
COC(=O)[C@H](C)NP(=O)(OC[C@H]1O[C@@H](n2cnc3c(OC)nc(N)nc32)[C@@]2(CCO2)[C@@H]1O)Oc1ccccc1 (mixture of isomers)	–	–	> 20 µM	7.16 µM	–
O=c1ccn([C@@H]2O[C@H](CO)[C@@H](O)[C@@]23CCO3)c(=O)[nH]1	–	–	> 100 µM	> 100 µM	–
COc1nc(N)nc2c1ncn2[C@@H]1O[C@H](CO[P@@](=O)(N[C@@H](C)C(=O)OCC(C)(C)C)Oc2ccccc2)[C@@H](O)[C@]12CCO2	–	–	> 20 µM	1.02 µM	–
COc1nc(N)nc2c1ncn2[C@@H]1O[C@H](CO[P@@](=O)(N[C@@H](C)C(=O)OC2CCCC2)Oc2ccccc2)[C@@H](O)[C@]12CCO2	–	–	> 20 µM	0.45 µM	–
CCOC(=O)[C@H](C)N[P@](=O)(OC[C@H]1O[C@@H](n2cnc3c(OC)nc(N)nc32)[C@@]2(CCO2)[C@@H]1O)Oc1ccccc1	–	–	> 20 µM	0.86 µM	–
COc1nc(N)nc2c1ncn2[C@@H]1O[C@H](CO[P@](=O)(N[C@@H](C)C(=O)OC(C)C)Oc2ccccc2)[C@@H](O)[C@]12CCO2	–	–	> 20 µM	4.52 µM	–
Nc1ccn([C@@H]2O[C@H](COP(=O)(O)OP(=O)(O)OP(=O)(O)O)[C@@H](O)[C@]23CCO3)c(=O)n1	8.48 µM	> 100 µM	–	–	–
COc1nc(N)nc2c1ncn2[C@@H]1O[C@H](CO[P@](=O)(N[C@@H](C)C(=O)OCC(C)(C)C)Oc2ccccc2)[C@@H](O)[C@]12CCO2	–	–	> 20 µM	9.31 µM	–
C[C@@]1(F)[C@H](O)[C@@H](CO)O[C@H]1n1ccc(N)nc1=O	8.41 µM	56.7 µM	–	–	–
O=c1ccn([C@@H]2O[C@H](COP(=O)(O)OP(=O)(O)OP(=O)(O)O)[C@@H](O)[C@]23CCO3)c(=O)[nH]1	39.4 µM	> 100 µM	–	–	–
COC(=O)[C@H](C)NP(=O)(OC[C@H]1O[C@@H](n2ccc(=O)[nH]c2=O)[C@]2(CCO2)[C@@H]1O)Oc1ccccc1 (mixture of isomers)	–	–	> 100 µM	28.5 µM	–
Nc1ccn([C@@H]2O[C@H](CO)[C@@H](O)[C@]23CCO3)c(=O)n1	–	–	> 100 µM	56.6 µM	–
CCCCOC(=O)[C@H](C)N[P@@](=O)(OC[C@H]1O[C@@H](n2cnc3c(OC)nc(N)nc32)[C@@]2(CCO2)[C@@H]1O)Oc1ccccc1	–	–	> 20 µM	3.1 µM	–
COC(=O)[C@H](C)NP(=O)(OC[C@H]1O[C@@H](n2ccc(=O)[nH]c2=O)[C@]2(CCCO2)[C@@H]1O)Oc1ccccc1 (mixture of isomers)	–	–	> 100 µM	20.6 µM	–
Nc1ccn([C@@H]2O[C@H](COP(=O)(O)OP(=O)(O)OP(=O)(O)O)[C@@H](O)[C@]23CCCO3)c(=O)n1	45.3 µM	> 100 µM	–	–	–

Compound	IC50 [1]	IC50 [2]	CC50 at 96 h [3]	EC50 [4]	inhibition [5]
Nc1nc2c(ncn2[C@@H]2O[C@H](CO)[C@@H](O)[C@]23CCO3)c(=O)[nH]1	–	–	–	–	inactive
COc1nc(N)nc2c1ncn2[C@@H]1O[C@H](CO[P@@](=O)(N[C@@H](C)C(=O)OCC(C)C)Oc2ccccc2)[C@@H](O)[C@]12CCO2	–	–	> 20 µM	0.57 µM	–
CCCCOC(=O)[C@H](C)N[P@](=O)(OC[C@H]1O[C@@H](n2cnc3c(OC)nc(N)nc32)[C@@]2(CCO2)[C@@H]1O)Oc1ccccc1	–	–	> 20 µM	0.27 µM	–
Nc1ccn([C@@H]2O[C@H](CO)[C@@H](O)[C@]23CCCO3)c(=O)n1	–	–	> 100 µM	> 100 µM	–
Nc1nc2c(ncn2[C@@H]2O[C@H](COP(=O)(O)OP(=O)(O)OP(=O)(O)O)[C@@H](O)[C@]23CCO3)c(=O)[nH]1	9.5 µM	10.4 µM	–	–	–
Nc1ccn([C@@H]2O[C@H](COP(=O)(O)OP(=O)(O)OP(=O)(O)O)[C@@H](O)[C@@]23CCCO3)c(=O)n1	> 100 µM	–	–	–	–
COc1nc(N)nc2c1ncn2[C@@H]1O[C@H](COP(=O)(N[C@@H](C)C(=O)OCC(C)(C)C)Oc2cccc3ccccc23)[C@@H](O)[C@]12CCO2 (mixture of isomers)	–	–	> 20 µM	0.31 µM	–
O=c1ccn([C@@H]2O[C@H](CO)[C@@H](O)[C@@]23CCCO3)c(=O)[nH]1	–	–	> 100 µM	14.9 µM	–
Nc1ccn([C@@H]2O[C@H](CO)[C@@H](O)[C@@]23CCCO3)c(=O)n1	–	–	> 100 µM	> 100 µM	–
COC(=O)[C@H](C)NP(=O)(OC[C@H]1O[C@@H](n2ccc(=O)[nH]c2=O)[C@@]2(CCCO2)[C@@H]1O)Oc1ccccc1 (mixture of isomers)	–	–	> 100 µM	28.3 µM	–
COc1nc(N)nc2c1ncn2[C@@H]1O[C@H](CO)[C@@H](O)[C@]12CCO2	–	–	–	–	inactive
O=c1ccn([C@@H]2O[C@H](COP(=O)(O)OP(=O)(O)OP(=O)(O)O)[C@@H](O)[C@@]23CCCO3)c(=O)[nH]1	> 100 µM	–	–	–	–
COC(=O)[C@H](C)NP(=O)(OC[C@H]1O[C@@H](n2ccc(=O)[nH]c2=O)[C@@]2(CCO2)[C@@H]1O)Oc1ccccc1 (mixture of isomers)	–	–	> 100 µM	16.7 µM	–
O=c1ccn([C@@H]2O[C@H](CO)[C@@H](O)[C@]23CCCO3)c(=O)[nH]1	–	–	> 100 µM	> 100 µM	–
Nc1ccn([C@@H]2O[C@H](CO)[C@@H](O)[C@@]23CCO3)c(=O)n1	–	–	> 100 µM	> 100 µM	–
COc1nc(N)nc2c1ncn2[C@@H]1O[C@H](CO[P@@](=O)(N[C@@H](C)C(=O)OCc2ccccc2)Oc2ccccc2)[C@@H](O)[C@]12CCO2	–	–	> 20 µM	8.65 µM	–
O=c1ccn([C@@H]2O[C@H](CO)[C@@H](O)[C@]23CCO3)c(=O)[nH]1	–	–	> 100 µM	> 100 µM	–
COc1nc(N)nc2c1ncn2[C@@H]1O[C@H](CO[P@](=O)(N[C@@H](C)C(=O)OC2CCCC2)Oc2ccccc2)[C@@H](O)[C@]12CCO2	–	–	> 20 µM	0.67 µM	–
COc1nc(N)nc2c1ncn2[C@@H]1O[C@H](CO[P@](=O)(N[C@@H](C)C(=O)OCc2ccccc2)Oc2ccccc2)[C@@H](O)[C@]12CCO2	–	–	> 20 µM	11.7 µM	–

— ChEMBL document CHEMBL3120143, “Use of 2'-spirocyclic ethers in HCV nucleoside design” (J Med Chem, 2014)
